MFC, MIC and Activity data for one sequence are collected here from ChEMBL document CHEMBL1212759, “Antifungal activity of colistin against mucorales species in vitro and in a murine model of Rhizopus oryzae pulmonary infection” (Antimicrob Agents Chemother, 2010).

The source made the active and inactive calls. The calls are words filed in the database; no cut-off is given here.

Assay [1] concerns Rhizopus arrhizus. Put plainly: Antimicrobial activity against Rhizopus oryzae isolate 5799 after 24 hrs in yeast nitrogen base complete medium by broth microdilution method. The assay is classed as functional, organism-based. The gist of the method:
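Microdilution was done in yeast nitrogen base complete medium, with colistin serially diluted 128 to 0.12 μg/ml. Spores were harvested from YAG plates (48–72 h, 37°C), washed, filtered and counted, then added at 0.5 × 10^4 to 4 × 10^4 cells/ml. After 24 h at 37°C, MIC was taken visually as the lowest concentration with complete growth inhibition.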

In assay [2] the test system is Rhizopus arrhizus. Put plainly: Antimicrobial activity against Rhizopus oryzae assessed as plasma membrane disruption-related ATP release at 8 ug/ml after 30 mins by Cell Titer-Glo luminescent assay. The class given is functional, organism-based. An outline of the steps:
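Spores at 10^7 cells/ml in RPMI 1640 were germinated about 6 h at 37°C. Germlings were resuspended in RPMI with colistin at 8 or 32 μg/ml, or drug-free, and shaken at 37°C. Supernatants taken at 5, 30, 60 and 90 min were assayed for released ATP by CellTiter-Glo luminescence.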

The test system of another assay is Rhizopus homothallicus. Put plainly: Antimicrobial activity against Rhizopus homothallicus isolate 6360 after 24 hrs in RMPI 1640 medium by broth microdilution method. The assay is classed as functional. An outline of the steps:
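Colistin was serially diluted from 64 to 0.06 μg/ml in RPMI 1640 with glucamine and without bicarbonate. Fresh spores from 48–72 h YAG plates were added at 0.5 × 10^4 to 4 × 10^4 cells/ml. Plates were incubated 24 h at 37°C. MIC was read visually as the lowest concentration giving 100% growth inhibition.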

Take COLISTIN: in the assay with Rhizopus arrhizus [1], the MFC was above 128 µg/mL and the MIC amounted to 128 µg/mL. In the assay with Rhizopus arrhizus [2], the outcome was Active. In the assay on Rhizopus homothallicus, the MFC worked out at 64 µg/mL and the lowest concentration to inhibit growth (MIC) was 32 µg/mL.
